Results on 22 compounds are retold here after ChEMBL document CHEMBL1129034, “Novel N6-(substituted-phenylcarbamoyl)adenosine-5'-uronamides as potent agonists for A3 adenosine receptors” (J Med Chem, 1996).

A word on the Ki: it is a measure of affinity in units of concentration, obtained from inhibition or displacement.

One test deals with T1, Adenosine receptor A1 (Rattus norvegicus, UniProt P25099).
T1 sequence (P25099 whole entry): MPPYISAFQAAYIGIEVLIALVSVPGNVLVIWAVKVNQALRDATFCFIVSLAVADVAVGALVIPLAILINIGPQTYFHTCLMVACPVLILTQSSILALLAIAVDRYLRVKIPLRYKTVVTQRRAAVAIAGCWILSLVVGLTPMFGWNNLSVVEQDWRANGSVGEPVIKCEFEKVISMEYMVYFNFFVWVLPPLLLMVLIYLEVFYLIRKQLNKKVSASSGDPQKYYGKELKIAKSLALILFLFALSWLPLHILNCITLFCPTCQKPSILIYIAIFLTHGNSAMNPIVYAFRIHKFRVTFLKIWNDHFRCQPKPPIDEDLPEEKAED
Put plainly: Displacement of [3H]CHA from Adenosine A1 receptor in rat brain homogenates. It counts as tissue-based. In general terms: Displacement assays read how much labelled ligand stays bound in the presence of the test substance.

In another test the target is Adenosine receptor A2a (Rattus norvegicus, UniProt P30543). Put plainly: Displacement of [3H]-CGS- 21680 from Adenosine A2A receptor in rat striatal homogenates. The procedure, abridged:
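Rat striatal homogenates labelled with [3H]CGS 21680 for A2A; IC50 by probit analysis over at least six concentrations, Ki via Cheng-Prusoff using Kd 18.5 nM; n = 3-4, Ki ± SEM in nM.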

A further test addresses T2, Adenosine receptor A3 (Rattus norvegicus, UniProt P28647).
T2 sequence (P28647 whole entry): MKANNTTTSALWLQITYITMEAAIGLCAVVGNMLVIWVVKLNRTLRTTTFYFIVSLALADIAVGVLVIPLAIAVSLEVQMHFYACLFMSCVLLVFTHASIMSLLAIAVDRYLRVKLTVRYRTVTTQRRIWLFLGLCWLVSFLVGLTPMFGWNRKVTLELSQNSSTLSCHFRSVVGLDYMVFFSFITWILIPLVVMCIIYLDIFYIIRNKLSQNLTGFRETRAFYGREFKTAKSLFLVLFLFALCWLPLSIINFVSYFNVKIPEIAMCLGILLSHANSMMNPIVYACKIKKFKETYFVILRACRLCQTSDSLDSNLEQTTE
Put plainly: Displacement of [125I]AB-MECA from cloned rat Adenosine A3 receptor in stably transfected CHO cells. The class given is cell-based. The method, boiled down:
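Membranes from CHO cells stably expressing rat A3 receptor, labelled with [125I]AB-MECA; IC50 by probit analysis from at least six concentrations, converted to Ki by Cheng-Prusoff with Kd 1.48 nM; n = 3, Ki ± SEM in nM.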

The target of test [1] is Adenosine receptors; A1 & A3 (Rattus norvegicus) (UniProt P25099+P28647). Put plainly: Selectivity, ratio between A1 receptor binding affinity / A3 receptor binding affinity. It counts as protein assay.
The target of test [2] is Adenosine receptor A2a and A3 (Rattus norvegicus) (UniProt P30543+P28647). Put plainly: Selectivity, ratio between A2A receptor binding affinity / A3 receptor binding affinity. The class given is protein assay.
Sequence of Adenosine receptor A2a and A3 (Rattus norvegicus) (P30543 whole entry, looked up, one chain of several): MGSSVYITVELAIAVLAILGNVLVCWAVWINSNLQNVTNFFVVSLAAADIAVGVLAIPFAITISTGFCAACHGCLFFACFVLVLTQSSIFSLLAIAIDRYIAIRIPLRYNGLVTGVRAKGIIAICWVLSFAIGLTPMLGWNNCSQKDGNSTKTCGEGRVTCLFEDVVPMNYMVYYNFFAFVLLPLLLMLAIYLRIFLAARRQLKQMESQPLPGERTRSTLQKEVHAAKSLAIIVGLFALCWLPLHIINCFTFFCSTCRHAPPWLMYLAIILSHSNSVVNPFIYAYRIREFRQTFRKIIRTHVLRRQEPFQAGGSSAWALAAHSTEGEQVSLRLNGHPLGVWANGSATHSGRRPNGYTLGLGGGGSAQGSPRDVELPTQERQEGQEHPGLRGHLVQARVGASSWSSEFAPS

Sequence of Adenosine receptor A2a (P30543 whole entry): as the sequence (P30543 whole entry, looked up, one chain of several) above

For `CCNC(=O)[C@H]1OC(n2cnc3c(NC(=O)Nc4cccc(C(F)(F)F)c4)ncnc32)[C@H](O)[C@@H]1O` (some centres undefined), the figures for the Ki on Adenosine receptor A1, on Adenosine receptor A2a and on Adenosine receptor A3 were 700 nM, 2300 nM and 77 nM, respectively. Also, the results for the Selectivity in test [1] and in test [2] were 9.1 and 30, respectively.

Turning to `CCNC(=O)[C@H]1O[C@@H](n2cnc3c(NC(=O)Nc4cccc(OC)c4)ncnc32)[C@H](O)[C@@H]1O`, the Ki at Adenosine receptor A1 worked out at 113 nM; on Adenosine receptor A2a, 3860 nM; on Adenosine receptor A3, 42 nM. For the same compound, the values for the Selectivity in test [1] and in test [2] were 2.7 and 92, respectively.

With `CCNC(=O)[C@H]1O[C@@H](n2cnc3c(NC(=O)Nc4ccc(I)cc4)ncnc32)[C@H](O)[C@@H]1O`, the Ki at Adenosine receptor A1 turned out to be 64 nM; at Adenosine receptor A2a, 561 nM; on Adenosine receptor A3 it was 101 nM. The values for the Selectivity in test [1] and in test [2] were 0.6 and 5.6, respectively.

`CCNC(=O)[C@H]1O[C@@H](n2cnc3c(NC(=O)Nc4ccc(Cl)cc4)ncnc32)[C@H](O)[C@@H]1O`: the Ki at Adenosine receptor A1 came to 72 nM; at Adenosine receptor A2a, 1490 nM; on Adenosine receptor A3, 114 nM. The Selectivity in test [1] turned out to be 0.6; in test [2], 13.

Regarding `CCNC(=O)[C@H]1O[C@@H](n2cnc3c(NC(=O)Nc4ccc(C)cc4)ncnc32)[C@H](O)[C@@H]1O`, the Ki at Adenosine receptor A1 turned out to be 124 nM; on Adenosine receptor A2a, 351 nM; at Adenosine receptor A3, 32.3 nM. For the same compound, the Selectivity in test [1] turned out to be 3.8; in test [2], 11.

As for `CCNC(=O)[C@H]1O[C@@H](n2cnc3c(NC(=O)Nc4cccc(Br)c4)ncnc32)[C@H](O)[C@@H]1O`, the Ki on Adenosine receptor A1 is 252 nM; on Adenosine receptor A2a, 286 nM; at Adenosine receptor A3, 275 nM. Besides, the Selectivity worked out at 0.9 in test [1] and 1 in test [2].

In the case of `CNC(=O)[C@H]1O[C@@H](n2cnc3c(NC(=O)Nc4cccc(Cl)c4)ncnc32)[C@H](O)[C@@H]1O`, the values for the Ki at Adenosine receptor A1, at Adenosine receptor A2a and at Adenosine receptor A3 were 550 nM, 6700 nM and 115 nM, respectively. Besides, the Selectivity in test [1] was 4.8; in test [2] it was 58.

Consider `CCNC(=O)[C@H]1O[C@@H](n2cnc3c(NC(=O)Nc4ccc(F)cc4)ncnc32)[C@H](O)[C@@H]1O`, for which the Ki at Adenosine receptor A1 was found to be 85 nM; on Adenosine receptor A2a it was 1380 nM; at Adenosine receptor A3, 19 nM. Besides, the Selectivity came to 4.4 in test [1] and 72 in test [2].

With `CCNC(=O)[C@H]1O[C@@H](n2cnc3c(NC(=O)Nc4ccc(OC)cc4)ncnc32)[C@H](O)[C@@H]1O`, the inhibitory constant (Ki) came out at 33 nM at Adenosine receptor A1, 3360 nM on Adenosine receptor A2a and 6.6 nM at Adenosine receptor A3. Also, the Selectivity was 4.9 in test [1] and 510 in test [2].

Consider `CCNC(=O)[C@H]1OC(n2cnc3c(NC(=O)Nc4ccc(C(F)(F)F)cc4)ncnc32)[C@H](O)[C@@H]1O` (some centres undefined), for which the figures for the Ki at Adenosine receptor A1, on Adenosine receptor A2a and on Adenosine receptor A3 were 739 nM, 4830 nM and 150 nM, respectively. In addition, the figures for the Selectivity in test [1] and in test [2] were 4.9 and 32, respectively.

Consider `CCNC(=O)[C@H]1O[C@@H](n2cnc3c(NC(=O)Nc4ccccc4F)ncnc32)[C@H](O)[C@@H]1O`, for which the Ki at Adenosine receptor A1 is 77 nM; at Adenosine receptor A2a, 528 nM; at Adenosine receptor A3, 34 nM. Besides, the Selectivity in test [1] stood at 2.2; in test [2], 15.

Consider `CCNC(=O)[C@H]1O[C@@H](n2cnc3c(NC(=O)Nc4ccccc4OC)ncnc32)[C@H](O)[C@@H]1O`, for which the Ki came to 73 nM on Adenosine receptor A1, 1160 nM at Adenosine receptor A2a and 30 nM at Adenosine receptor A3. Besides, the Selectivity in test [1] stood at 2.4; in test [2] it was 38.

Turning to `CNC(=O)[C@H]1O[C@@H](n2cnc3c(NC(=O)Nc4ccc(OC)cc4)ncnc32)[C@H](O)[C@@H]1O`, the Ki at Adenosine receptor A1 stood at 491 nM; on Adenosine receptor A2a it was 8750 nM; on Adenosine receptor A3 it was 56 nM. Besides, the results for the Selectivity in test [1] and in test [2] were 8.8 and 160, respectively.

For the compound `CCNC(=O)[C@H]1O[C@@H](n2cnc3c(NC(=O)Nc4ccccc4I)ncnc32)[C@H](O)[C@@H]1O`, the Ki on Adenosine receptor A1 was found to be 179 nM; on Adenosine receptor A2a, 440 nM; on Adenosine receptor A3, 32 nM. For the same compound, the Selectivity came out at 5.6 in test [1] and 14 in test [2].

Consider `CCNC(=O)[C@H]1O[C@@H](n2cnc3c(NC(=O)Nc4cccc(F)c4)ncnc32)[C@H](O)[C@@H]1O`, for which the Ki at Adenosine receptor A1 came to 103 nM; on Adenosine receptor A2a, 611 nM; at Adenosine receptor A3 it was 39 nM. Also, the Selectivity in test [1] amounted to 2.6; in test [2], 16.

`CCNC(=O)[C@H]1O[C@@H](n2cnc3c(NC(=O)Nc4cccc(Cl)c4)ncnc32)[C@H](O)[C@@H]1O`: the Ki came out at 45 nM at Adenosine receptor A1, 420 nM on Adenosine receptor A2a and 4.4 nM at Adenosine receptor A3. Also, the Selectivity was 10 in test [1] and 96 in test [2].

For the compound `CCCCCCCCNC(=O)Nc1ncnc2c1ncn2[C@@H]1O[C@H](C(=O)NCC)[C@@H](O)[C@H]1O`, the Ki on Adenosine receptor A1 is 448 nM; on Adenosine receptor A2a it was 3070 nM; on Adenosine receptor A3, 326 nM. Besides, the figures for the Selectivity in test [1] and in test [2] were 1.4 and 9.4, respectively.

Regarding `CCNC(=O)[C@H]1O[C@@H](n2cnc3c(NC(=O)Nc4ccccc4Cl)ncnc32)[C@H](O)[C@@H]1O`, the Ki on Adenosine receptor A1 was determined as 111 nM; on Adenosine receptor A2a, 1340 nM; on Adenosine receptor A3, 7.4 nM. The results for the Selectivity in test [1] and in test [2] were 15 and 180, respectively.

Consider `CCNC(=O)[C@H]1O[C@@H](n2cnc3c(NC(=O)Nc4ccccc4C(F)(F)F)ncnc32)[C@H](O)[C@@H]1O`, for which the Ki on Adenosine receptor A1 came out at 384 nM; at Adenosine receptor A2a, 10000 nM; at Adenosine receptor A3 it was 54 nM. The Selectivity was determined as 7.4 in test [1] and 190 in test [2].

`CCNC(=O)[C@H]1O[C@@H](n2cnc3c(NC(=O)Nc4cccc(I)c4)ncnc32)[C@H](O)[C@@H]1O`: the Ki on Adenosine receptor A2a was 3940 nM; at Adenosine receptor A3, 30 nM. The Selectivity was 0.5 in test [1] and 130 in test [2].

For the compound `CCNC(=O)[C@H]1O[C@@H](n2cnc3c(NC(=O)NC(C)(C)C)ncnc32)[C@H](O)[C@@H]1O`, the Ki at Adenosine receptor A1 was 1440 nM; at Adenosine receptor A2a it was 3670 nM; on Adenosine receptor A3 it was 1930 nM. Besides, the Selectivity turned out to be 0.75 in test [1] and 1.9 in test [2].

Take `CCNC(=O)[C@H]1O[C@@H](n2cnc3c(NC(=O)Nc4ccccc4)ncnc32)[C@H](O)[C@@H]1O`: the Ki amounted to 110 nM at Adenosine receptor A1, 5360 nM on Adenosine receptor A2a and 39 nM on Adenosine receptor A3. Besides, the figures for the Selectivity in test [1] and in test [2] were 2.8 and 140, respectively.
